Measured values of several laboratories.
Lines come from different studies, so protocols differ.

O=C(/C=C/c1ccc2c(=O)n(Cc3cccc(F)c3)cnc2c1)NO — IC50 (SW-620; cell growth or viability, SRB; 48 h): 1.67 µM
Clc1ccc(N2CCN(Cc3c[nH]c4ncccc34)CC2)cc1 — IC50 (FaDu; cell growth or viability; 72 h): > 20 µM
O=c1c(O)c(-c2ccc(O)cc2)oc2cc(O)cc(O)c12 — IC50 (HEp-2; cell growth or viability, WST-1; 48 h): 30.3 µM
CC[C@@H](C)[C@H](N)C(=O)N1Cc2ccccc2C1 — IC50 (NOMO-1; cell growth or viability, ATP luminescence; 48 h): 4.18 µM
Cc1cc(-c2nc(C(=O)Nc3cc4oc(N5CCOCC5)nc4nc3N3CC[C@@H](O)C3)co2)ccn1 — IC50 (A20; cell growth or viability; 5 days): 2.45 µM
O=c1[nH]cc(S(=O)(=O)Nc2cccc(-c3nnc(-c4cccc(Cl)c4)o3)c2)c(=O)[nH]1 — IC50 (NCI-H441; cell growth or viability, MTT; 24 h): 4.29 µM
Clc1ccc(-c2nc3ccccc3[nH]2)cc1Cl — IC50 (MCF7; cell growth or viability, MTT; 48 h): 11.1 µM
COc1c(C)c(OC)c2c(c1C)OC(c1ccccc1)CC2=O (stereo not shown) — IC50 (FaDu; cell growth or viability, SRB; 72 h): > 50 µM
Nc1c2c(nc3ccccc13)CCCC2O (stereo not shown) — IC50 (FaDu; cell growth or viability; 72 h): > 20 µM
CC(=O)O[C@H]1C(=O)[C@@]2(C)[C@H]([C@H](OC(=O)c3ccccc3)[C@]3(O)C[C@H](OC(=O)[C@H](O)[C@@H](NC(=O)c4ccccc4)c4ccccc4)C(C)=C1C3(C)C)[C@]1(OC(C)=O)CO[C@@H]1C[C@@H]2O — IC50 (MCF7; cell growth or viability, MTT): 2.35 µM
N#Cc1cc([N+](=O)[O-])c2sc(C(N)=O)[n+]([O-])c2c1 — IC50 (THP-1; TNF-α release, inhibitor, ELISA; 17 h, LPS-stimulated): 1.95 µM
CCn1cnc2ccc(/C=C/C(=O)NO)cc2c1=O — IC50 (SW-620; cell growth or viability, SRB; 48 h): 6.69 µM
Cc1ccc2nc(-c3ccco3)n(Cc3ccccc3)c2c1 — IC50 (MCF7; cell growth or viability, MTT): 41.5 µM
O=c1c(O)c(-c2ccc(O)c(O)c2)oc2cc(O)cc(O)c12 — IC50 (HEp-2; cell growth or viability, WST-1; 48 h): 10.9 µM
CC[C@@]1(O)C(=O)OCc2c1cc1n(c2=O)Cc2cc3ccccc3nc2-1 — IC50 (P388; cell growth or viability, MTT; 96 h): 0.014 µM
O=[N+]([O-])c1cccc(-c2nc3ccccc3[nH]2)c1 — IC50 (MCF7; cell growth or viability, MTT; 48 h): 24.4 µM
O=C(/C=C/c1ccc(O)c(O)c1)O[C@@H]1C[C@](O)(C(=O)O)C[C@@H](O)[C@H]1O — IC50 (HEp-2; cell growth or viability, WST-1; 48 h): 5.1 µM
COc1ccc(CCN(C)CCc2ccc(OC)c(OC)c2)cc1OC — IC50 (FaDu; cell growth or viability; 72 h): > 20 µM
CNC[C@H](O)c1ccc(O)c(O)c1 — IC50 (THP-1; TNF-α release, inhibitor; 17 h, LPS-stimulated): 0.07 µM
Cc1ccc2nc(-c3c(F)cccc3Cl)[nH]c2c1 — IC50 (MCF7; cell growth or viability, MTT; 48 h): > 100 µM
O=C(/C=C/c1ccc2ncn(CC3CCCC3)c(=O)c2c1)NO — IC50 (SW-620; cell growth or viability, SRB; 48 h): 1.19 µM
CC(C)C[C@H](NC(=O)[C@H](Cc1ccccc1)NC(=O)c1cnccn1)B(O)O — IC50 (SJSA-1; cell growth or viability, ATP luminescence): 0.011 µM
CN1C(=O)c2cc(C(N)=O)nc3c(N)c(Cl)c(N)c1c23 — IC50 (Calu-3; cell growth or viability): 17.6 µM
COc1cc2nc(N3CCN(C(=O)c4ccco4)[C@H]4CCCC[C@H]43)nc(N)c2cc1OC (racemic) — IC50 (FaDu; cell growth or viability; 72 h): 14.1 µM
O=C(/C=C/c1ccc2ncn(CC3CCCCC3)c(=O)c2c1)NO — IC50 (SW-620; cell growth or viability, SRB; 48 h): 1.16 µM
CC(C)NCC(O)c1ccc(O)c(O)c1 (racemic) — IC50 (THP-1; TNF-α release, inhibitor; 17 h, LPS-stimulated): 0.016 µM
CC(=O)CC(c1ccccc1)c1c(O)c2ccccc2oc1=O (stereo not shown) — IC50 (FaDu; cell growth or viability; 72 h): > 20 µM
CCCC1(C)C(C#N)(C#N)C1(C#N)C#N — IC50 (THP-1; TNF-α release, inhibitor; 17 h, LPS-stimulated): 1.15 µM
COc1c(C)c(OS(=O)(=O)c2ccc3ccccc3c2)c(C)c(OS(=O)(=O)c2ccc3ccccc3c2)c1C(=O)/C=C/c1ccccc1 — IC50 (FaDu; cell growth or viability, SRB; 72 h): > 50 µM
O=c1[nH]cc(F)c(=O)[nH]1 — IC50 (HEp-2; cell growth or viability, WST-1; 48 h): 9.3 µM
NCCc1ccc(O)c(O)c1 — IC50 (FaDu; cell growth or viability; 72 h): > 20 µM
CCOc1cc(OCC)cc(C(=O)O[C@@H]2CN3Cc4c(cc5c(c4OC)OCO5)[C@@]24C=C[C@H](OC)C[C@@H]34)c1 — IC50 (SAOS-2; cell growth or viability, WST-1): 2.8 µM
Nc1nc(Nc2ccccc2)nc2c1ncn2[C@@H]1O[C@H](CO)[C@@H](O)[C@H]1O — IC50 (FaDu; cell growth or viability; 72 h): > 20 µM
CC(=O)O[C@H]1C(=O)[C@@]2(C)[C@H]([C@H](OC(=O)c3ccccc3)[C@]3(O)C[C@H](OC(=O)[C@H](O)[C@@H](NC(=O)c4ccccc4)c4ccccc4)C(C)=C1C3(C)C)[C@]1(OC(C)=O)CO[C@@H]1C[C@@H]2O — IC50 (Panc02; cell growth or viability, CCK-8; 72 h): 0.0833 µM
CC(C)[C@H](N)C(=O)N1CCC[C@H]1B(O)O — IC50 (NOMO-1; cell growth or viability, ATP luminescence; 48 h): 0.165 µM
CC(C)(C=O)Cc1cc(C(C)(C)C)c(O)c(C(C)(C)C)c1 — IC50 (FaDu; cell growth or viability; 72 h): > 20 µM
COc1cccc(C(=O)O[C@@H]2CN3Cc4c(cc5c(c4OC)OCO5)[C@@]24C=C[C@H](OC)C[C@@H]34)c1 — IC50 (SAOS-2; cell growth or viability, WST-1): 6.9 µM
CN(C)c1ccc(-c2nc3ccccc3[nH]2)cc1 — IC50 (MCF7; cell growth or viability, MTT; 48 h): > 100 µM
COc1ccc(CC(C)NCC(O)c2ccc(O)c(NC=O)c2)cc1 (stereo not shown) — IC50 (THP-1; TNF-α release, inhibitor; 17 h, LPS-stimulated): 0.006 µM
O=C(/C=C/c1ccc2c(=O)n(CC3CCCCC3)cnc2c1)NO — IC50 (SW-620; cell growth or viability, SRB; 48 h): 1.44 µM
CCCCCC/N=C1\c2cc(C(N)=O)nc3c(N)c(Cl)c(N)c(c23)N1C — IC50 (Calu-3; cell growth or viability): 0.86 µM
Clc1ccc(Cn2c(-c3ccc(Cl)cc3)nc3ccccc32)cc1 — IC50 (MCF7; cell growth or viability, MTT): 8.56 µM
COc1cc(Nc2nccc(-c3cnn4nc(OC)ccc34)n2)cc(C(F)(F)F)c1 — IC50 (NCI-H441; cell growth or viability, ATP luminescence): 0.57 µM
